This note sets out measurements from ChEMBL document CHEMBL3352584, “Novel DNA gyrase inhibiting spiropyrimidinetriones with a benzisoxazole scaffold: SAR and in vivo characterization” (J Med Chem, 2014).

What is called IC50 is the concentration at which inhibition is half-maximal. Lower therefore signals greater potency. What is called fraction unbound is free concentration divided by total concentration. Read a high fraction unbound as weak binding. What is called solubility is the concentration that dissolves in the medium under given conditions.

Each structure is given as a SMILES string. Converted amounts (≈) assume the structure as drawn. Bounds are passed on as bounds.

The first data set concerns the target DNA gyrase (Escherichia coli, UniProt P0AES4+P0AES6). As to the kind of experiment: Inhibition of Escherichia coli DNA gyrase using fluorescence-tagged DNA by fluorescenct polarization assay. In kind it is protein-complex assay. The method, boiled down: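 E. coli DNA gyrase supercoiling assay. The read-out was differential binding of a fluorescence-tagged DNA to relaxed versus supercoiled DNA, giving IC50.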
With `CC(=O)NC[C@H]1CN(c2ccc(N3CCOCC3)c(F)c2)C(=O)O1` [LINEZOLID], the half-maximal inhibitory concentration (IC50) was more than 32 µM.
The compound `Cc1noc2c(F)c3c(cc12)CC1(C(=O)NC(=O)NC1=O)[C@H]1[C@H](C)O[C@@H](C)CN31` yielded an IC50 of 26 µM.
`Cc1noc2c(F)c3c(cc12)CC1(C(=O)NC(=O)NC1=O)[C@@H]1[C@@H](C)O[C@H](C)CN31` gave a half-maximal inhibitory concentration (IC50) of 13 µM.

Tested on in another data set: not listed separately
As to the kind of experiment: Fraction unbound in human plasma at 10 uM after 16 hrs by LC-MS/MS analysis. In kind it is ADME, cell-free. The method, boiled down:
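Compound at 10 μM in human, rat or mouse plasma, equilibrium dialysis against buffer at 37 °C for 16 h. Buffer and plasma concentrations measured by LC-MS/MS, and the free fraction taken from their ratio.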
Consider `CC(=O)NC[C@H]1CN(c2ccc(N3CCOCC3)c(F)c2)C(=O)O1` [LINEZOLID], for which the free fraction (fraction unbound) at 16 h, 10 µM was determined as 0.71.
The compound `Cc1noc2c(F)c3c(cc12)CC1(C(=O)NC(=O)NC1=O)[C@H]1[C@H](C)O[C@@H](C)CN31` came in with a fraction unbound at 16 h, 10 µM of 0.051.
As to `Cc1noc2c(F)c3c(cc12)CC1(C(=O)NC(=O)NC1=O)[C@@H]1[C@@H](C)O[C@H](C)CN31`, the unbound share (fraction unbound) at 16 h, 10 µM was 0.082.

Tested on in the next data set: not listed separately
Kind of data set: Solubility of the compound. In kind it is physicochemical.
On to `Cc1noc2c(F)c3c(cc12)CC1(C(=O)NC(=O)NC1=O)[C@H]1[C@H](C)O[C@@H](C)CN31`, for which the solubility turned out to be 340 µM (≈ 137 µg/mL).
The same measure, in the same setting: in the case of `Cc1noc2c(F)c3c(cc12)CC1(C(=O)NC(=O)NC1=O)[C@@H]1[C@@H](C)O[C@H](C)CN31` it was 190 µM (≈ 76.5 µg/mL).

The test system of the next data set is Streptococcus pneumoniae. As to the kind of experiment: Antimicrobial activity against Streptococcus pneumoniae by broth microdilution method. It counts as functional. The method, boiled down: (§1)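 Broth microdilution following CLSI guidelines. Values under 12.5 μM are averages of three or more replicates.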
As for `O=C(O)c1cn(C2CC2)c2cc(N3CCNCC3)c(F)cc2c1=O` [CIPROFLOXACIN], the MIC was 1.5 µM (≈ 0.497 µg/mL).
Regarding `CC(=O)NC[C@H]1CN(c2ccc(N3CCOCC3)c(F)c2)C(=O)O1` [LINEZOLID], the MIC worked out at 3.1 µM (≈ 1.05 µg/mL).
On the same count and under the same terms, the result for `Cc1noc2c(F)c3c(cc12)CC1(C(=O)NC(=O)NC1=O)[C@H]1[C@H](C)O[C@@H](C)CN31` reads more than 200 µM.
Still for that read-out and setting: in the case of `Cc1noc2c(F)c3c(cc12)CC1(C(=O)NC(=O)NC1=O)[C@@H]1[C@@H](C)O[C@H](C)CN31` it was 100 µM (≈ 40.2 µg/mL).

A further data set relates to Streptococcus pyogenes. As to the kind of experiment: Antimicrobial activity against Streptococcus pyogenes by broth microdilution method. In kind it is functional. The method, boiled down:
as §1
`O=C(O)c1cn(C2CC2)c2cc(N3CCNCC3)c(F)cc2c1=O` [CIPROFLOXACIN] showed an MIC of 1.5 µM (≈ 0.497 µg/mL).
`CC(=O)NC[C@H]1CN(c2ccc(N3CCOCC3)c(F)c2)C(=O)O1` [LINEZOLID] came in with an MIC of 3.1 µM (≈ 1.05 µg/mL).
Same read-out and setting: the result for `Cc1noc2c(F)c3c(cc12)CC1(C(=O)NC(=O)NC1=O)[C@H]1[C@H](C)O[C@@H](C)CN31` reads more than 200 µM.
Turning to `Cc1noc2c(F)c3c(cc12)CC1(C(=O)NC(=O)NC1=O)[C@@H]1[C@@H](C)O[C@H](C)CN31`, the MIC is 200 µM (≈ 80.5 µg/mL).

The next data set relates to Staphylococcus aureus. Kind of data set: Antimicrobial activity against methicillin-sensitive Staphylococcus aureus by broth microdilution method. It counts as functional. The method, boiled down:
as §1
In general terms: In broth dilution the organism is exposed to a series of concentrations in liquid medium.
In turn, `O=C(O)c1cn(C2CC2)c2cc(N3CCNCC3)c(F)cc2c1=O` [CIPROFLOXACIN] gave an MIC of 0.91 µM (≈ 0.302 µg/mL).
Same read-out and setting: the result for `CC(=O)NC[C@H]1CN(c2ccc(N3CCOCC3)c(F)c2)C(=O)O1` [LINEZOLID] reads 6.2 µM (≈ 2.09 µg/mL).
Regarding `Cc1noc2c(F)c3c(cc12)CC1(C(=O)NC(=O)NC1=O)[C@H]1[C@H](C)O[C@@H](C)CN31`, the MIC was more than 200 µM.
Compound `Cc1noc2c(F)c3c(cc12)CC1(C(=O)NC(=O)NC1=O)[C@@H]1[C@@H](C)O[C@H](C)CN31` displayed an MIC of 25 µM (≈ 10.1 µg/mL).

The subject of another data set is Staphylococcus aureus. As to the kind of experiment: Antimicrobial activity against methicillin-resistant and quinolone-resistant Staphylococcus aureus by broth microdilution method. In kind it is functional. An outline of the steps:
as §1
As to `O=C(O)c1cn(C2CC2)c2cc(N3CCNCC3)c(F)cc2c1=O` [CIPROFLOXACIN], the MIC turned out to be 96 µM (≈ 31.8 µg/mL).
Turning to `CC(=O)NC[C@H]1CN(c2ccc(N3CCOCC3)c(F)c2)C(=O)O1` [LINEZOLID], the MIC was found to be 6.2 µM (≈ 2.09 µg/mL).
In the case of `Cc1noc2c(F)c3c(cc12)CC1(C(=O)NC(=O)NC1=O)[C@H]1[C@H](C)O[C@@H](C)CN31`, the MIC was more than 200 µM.
For the compound `Cc1noc2c(F)c3c(cc12)CC1(C(=O)NC(=O)NC1=O)[C@@H]1[C@@H](C)O[C@H](C)CN31`, the MIC was determined as 50 µM (≈ 20.1 µg/mL).

The next data set has as its system Haemophilus influenzae. Kind of data set: Antimicrobial activity against Haemophilus influenzae by broth microdilution method. It counts as functional. The method, boiled down:
as §1
In turn, `O=C(O)c1cn(C2CC2)c2cc(N3CCNCC3)c(F)cc2c1=O` [CIPROFLOXACIN] gave an MIC of less than 0.1 µM.
For the compound `CC(=O)NC[C@H]1CN(c2ccc(N3CCOCC3)c(F)c2)C(=O)O1` [LINEZOLID], the MIC turned out to be 23 µM (≈ 7.76 µg/mL).
On to `Cc1noc2c(F)c3c(cc12)CC1(C(=O)NC(=O)NC1=O)[C@H]1[C@H](C)O[C@@H](C)CN31`, for which the MIC was determined as 200 µM (≈ 80.5 µg/mL).
`Cc1noc2c(F)c3c(cc12)CC1(C(=O)NC(=O)NC1=O)[C@@H]1[C@@H](C)O[C@H](C)CN31`: the MIC worked out at 25 µM (≈ 10.1 µg/mL).

For the next data set, the system named is Escherichia coli. As to the kind of experiment: Antimicrobial activity against Escherichia coli by broth microdilution method. In kind it is functional. An outline of the steps: as §1
Turning to `O=C(O)c1cn(C2CC2)c2cc(N3CCNCC3)c(F)cc2c1=O` [CIPROFLOXACIN], the MIC was 0.06 µM (≈ 0.0199 µg/mL).
`CC(=O)NC[C@H]1CN(c2ccc(N3CCOCC3)c(F)c2)C(=O)O1` [LINEZOLID] showed an MIC of more than 200 µM.
Compound `Cc1noc2c(F)c3c(cc12)CC1(C(=O)NC(=O)NC1=O)[C@H]1[C@H](C)O[C@@H](C)CN31` had an MIC of more than 200 µM.
As for `Cc1noc2c(F)c3c(cc12)CC1(C(=O)NC(=O)NC1=O)[C@@H]1[C@@H](C)O[C@H](C)CN31`, the MIC was more than 200 µM.

Another data set concerns Escherichia coli. As to the kind of experiment: Antimicrobial activity against tolC-deficient Escherichia coli by broth microdilution method. In kind it is functional. The method, boiled down:
as §1
`O=C(O)c1cn(C2CC2)c2cc(N3CCNCC3)c(F)cc2c1=O` [CIPROFLOXACIN]: the MIC is less than 0.1 µM.
As to `CC(=O)NC[C@H]1CN(c2ccc(N3CCOCC3)c(F)c2)C(=O)O1` [LINEZOLID], the MIC is 20 µM (≈ 6.75 µg/mL).
In the case of `Cc1noc2c(F)c3c(cc12)CC1(C(=O)NC(=O)NC1=O)[C@H]1[C@H](C)O[C@@H](C)CN31`, the MIC was found to be 12 µM (≈ 4.83 µg/mL).
The same measure, in the same setting: in the case of `Cc1noc2c(F)c3c(cc12)CC1(C(=O)NC(=O)NC1=O)[C@@H]1[C@@H](C)O[C@H](C)CN31` it was 1.6 µM (≈ 0.644 µg/mL).

The subject of a further data set is Staphylococcus aureus. As to the kind of experiment: Antimicrobial activity against methicillin-sensitive Staphylococcus aureus by broth microdilution method in presence of 50% human serum. It counts as functional. An outline of the steps:
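CLSI broth microdilution against methicillin-sensitive S. aureus, run with 50% human serum added to the medium to reflect plasma protein binding. Values under 12.5 μM are averages of three or more replicates.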
Turning to `CC(=O)NC[C@H]1CN(c2ccc(N3CCOCC3)c(F)c2)C(=O)O1` [LINEZOLID], the MIC is 12 µM.
